What was measured:
[1] = biological target: T1, Adrenergic receptor alpha-1 (Rattus norvegicus, UniProt P15823+P23944+P43140); assay: Displacement of [3H]prazosin from rat cortex Alpha-1 adrenergic receptor
T1 sequence (P15823 whole entry): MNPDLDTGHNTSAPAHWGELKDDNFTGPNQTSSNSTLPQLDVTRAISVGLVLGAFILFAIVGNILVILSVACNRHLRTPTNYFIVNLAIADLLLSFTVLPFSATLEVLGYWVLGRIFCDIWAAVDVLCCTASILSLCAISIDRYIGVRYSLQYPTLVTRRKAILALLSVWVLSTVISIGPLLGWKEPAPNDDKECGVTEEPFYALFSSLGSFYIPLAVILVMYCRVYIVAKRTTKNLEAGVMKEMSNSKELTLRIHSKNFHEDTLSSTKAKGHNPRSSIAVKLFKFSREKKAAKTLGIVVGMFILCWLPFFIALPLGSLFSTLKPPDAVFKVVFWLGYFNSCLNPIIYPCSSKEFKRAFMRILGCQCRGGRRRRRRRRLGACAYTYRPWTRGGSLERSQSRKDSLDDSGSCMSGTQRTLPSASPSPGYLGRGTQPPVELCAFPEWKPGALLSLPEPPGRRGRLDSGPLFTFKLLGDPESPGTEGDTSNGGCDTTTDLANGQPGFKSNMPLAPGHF
T1 sequence (P23944 whole entry): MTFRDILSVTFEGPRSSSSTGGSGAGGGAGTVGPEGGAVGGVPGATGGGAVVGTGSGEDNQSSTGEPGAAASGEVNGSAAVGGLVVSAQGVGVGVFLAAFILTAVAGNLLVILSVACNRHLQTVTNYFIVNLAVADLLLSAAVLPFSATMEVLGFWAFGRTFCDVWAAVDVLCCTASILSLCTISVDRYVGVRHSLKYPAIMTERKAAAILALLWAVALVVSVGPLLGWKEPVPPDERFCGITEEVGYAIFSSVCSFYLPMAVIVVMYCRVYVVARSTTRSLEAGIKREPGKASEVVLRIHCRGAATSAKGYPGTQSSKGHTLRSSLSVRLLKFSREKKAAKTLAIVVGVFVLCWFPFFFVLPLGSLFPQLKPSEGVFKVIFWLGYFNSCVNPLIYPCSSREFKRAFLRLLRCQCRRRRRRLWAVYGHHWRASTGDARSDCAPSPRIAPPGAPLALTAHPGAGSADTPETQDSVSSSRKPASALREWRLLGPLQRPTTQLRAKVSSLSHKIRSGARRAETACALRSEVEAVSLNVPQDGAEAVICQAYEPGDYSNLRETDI
T1 sequence (P43140 whole entry): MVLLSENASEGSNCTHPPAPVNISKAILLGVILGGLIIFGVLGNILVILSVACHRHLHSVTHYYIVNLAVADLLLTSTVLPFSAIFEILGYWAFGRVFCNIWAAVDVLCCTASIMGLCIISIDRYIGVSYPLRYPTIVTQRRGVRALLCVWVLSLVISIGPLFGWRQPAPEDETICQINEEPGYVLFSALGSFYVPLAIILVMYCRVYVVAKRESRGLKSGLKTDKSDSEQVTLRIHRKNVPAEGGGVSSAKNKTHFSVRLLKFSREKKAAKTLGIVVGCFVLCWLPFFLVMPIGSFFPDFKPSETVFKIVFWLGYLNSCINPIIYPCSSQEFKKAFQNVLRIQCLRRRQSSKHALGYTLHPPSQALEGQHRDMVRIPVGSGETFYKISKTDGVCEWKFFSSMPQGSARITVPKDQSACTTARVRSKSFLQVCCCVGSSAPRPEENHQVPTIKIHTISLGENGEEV
Procedure, shortened: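 Rat cortex membranes labelled with [3H]prazosin (0.3 nM), nonspecific binding with prazosin (10 µM). Nine drug concentrations spanning 3 log units, IC50 by log-probit analysis. Ki by Cheng–Prusoff using Kd from Scatchard saturation. At least three independent experiments in duplicate.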

[2] = biological target: T2, Alpha-2B adrenergic receptor (Rattus norvegicus, UniProt P19328); assay: Binding affinity towards Alpha-2B adrenergic receptor in neonatal rat lung using [3H]-RX-821002 as radioligand
T2 sequence (P19328 whole entry): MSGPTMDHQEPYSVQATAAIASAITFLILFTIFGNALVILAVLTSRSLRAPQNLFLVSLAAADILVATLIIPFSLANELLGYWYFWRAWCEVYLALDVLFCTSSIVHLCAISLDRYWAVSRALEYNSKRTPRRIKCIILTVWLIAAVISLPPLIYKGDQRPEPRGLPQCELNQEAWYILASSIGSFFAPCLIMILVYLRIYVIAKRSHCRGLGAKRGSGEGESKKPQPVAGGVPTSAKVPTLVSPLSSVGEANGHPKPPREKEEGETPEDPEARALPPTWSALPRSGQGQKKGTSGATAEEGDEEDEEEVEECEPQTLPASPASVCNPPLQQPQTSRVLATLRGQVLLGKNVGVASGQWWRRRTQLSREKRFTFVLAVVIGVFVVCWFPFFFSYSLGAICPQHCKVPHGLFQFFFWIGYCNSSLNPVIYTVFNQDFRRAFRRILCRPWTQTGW
Procedure, shortened: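 Neonatal rat lung membranes with [3H]RX821002 (0.5 nM), nonspecific binding with phentolamine (10 µM). Nine concentrations over 3 log units, IC50 by log-probit, Ki by Cheng–Prusoff with Scatchard-derived Kd. ≥3 independent experiments in duplicate.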

[3] = biological target: T3, Alpha-2A adrenergic receptor (Homo sapiens, UniProt P08913); assay: Binding affinity towards Alpha-2A adrenergic receptor in human platelets using [3H]RX-821002 as radioligand
T3 sequence (P08913 whole entry): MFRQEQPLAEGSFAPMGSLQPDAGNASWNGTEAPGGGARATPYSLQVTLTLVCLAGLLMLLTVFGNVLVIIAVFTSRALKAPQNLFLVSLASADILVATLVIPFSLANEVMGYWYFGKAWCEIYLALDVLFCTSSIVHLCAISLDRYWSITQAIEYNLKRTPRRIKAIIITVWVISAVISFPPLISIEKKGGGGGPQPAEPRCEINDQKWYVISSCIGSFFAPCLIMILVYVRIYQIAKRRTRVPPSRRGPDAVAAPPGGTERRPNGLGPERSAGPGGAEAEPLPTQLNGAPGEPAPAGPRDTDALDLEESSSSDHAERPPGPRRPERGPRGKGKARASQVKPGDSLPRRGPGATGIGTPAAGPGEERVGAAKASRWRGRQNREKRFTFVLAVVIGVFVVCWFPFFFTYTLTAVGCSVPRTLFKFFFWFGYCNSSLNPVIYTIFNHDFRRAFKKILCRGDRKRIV
Procedure, shortened: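 Human platelet membranes with [3H]RX821002 (1.5 nM), nonspecific binding with phentolamine (10 µM). Displacement at nine concentrations spanning 3 orders of magnitude, IC50 by log-probit analysis, converted to Ki using Scatchard Kd. ≥3 independent duplicate experiments.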

[4] = species on record: Canis familiaris; assay: Effective concentration for the agonist in the isolated blood vessel using in vitro femoral artery; format: functional; details: Canis lupus familiaris
Procedure, shortened: (§1)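 Vessel segments from mongrel dogs (15–25 kg) anesthetized with pentobarbital (30 mg/kg iv), mounted for isometric tension in physiological saline. Equilibrated 90 min with bath changes every 30 min, rauwolscine (10^-7 M) present throughout. Primed with KCl (100 mM), then phenylephrine (1 µM). Agonist concentration–response curves run at half-log steps, giving EC50 (µM) and Emax as % of phenylephrine maximum; mean ±SD.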

[5] = species on record: Canis familiaris; assay: Effective concentration for the agonist in the isolated blood vessel using in vitro saphenous vein; format: functional; details: Canis lupus familiaris; procedure, shortened: as §1
[6] = species on record: Canis familiaris; assay: Maximal contractile response obtained with the agonist (expressed as a percentage of the maximal contraction to phenylephrine in the dog femoral artery); format: functional, Canis lupus familiaris; procedure, shortened: as §1
[7] = species on record: Canis familiaris; assay: Maximal contractile response obtained with the agonist (expressed as a percentage of the maximal contraction to phenylephrine in the dog saphenous vein); format: functional, Canis lupus familiaris; procedure, shortened: as §1
[8] = biological target: T4, Adrenergic receptor alpha (Rattus norvegicus) (UniProt P15823+P23944+P43140+P22086+P19328+P22909); assay: Alpha adrenergic activity was evaluated as concentration (iv) which increases the arterial pressure by 20 mmHg in the pithed rat; format: functional, organism-based; details: Artery
[9] = Ratio of C20 obtained in the absence or presence of [C20 ( 0.1 mg of prazosin ) / C20 (control)]; format: functional
Procedure, shortened: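 Pithed rats pretreated with tertatolol (100 mg/kg), then 10 min later with prazosin (100 µg/kg). Cumulative iv agonist doses given another 10 min later at 20 s intervals. Arterial pressure recorded, C20 (dose giving +20 mmHg) determined. Ratio calculated as C20(prazosin)/C20(control); 3–6 determinations.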

[10] = Ratio of C20 obtained in the absence or presence of [C20 (1 mg of yohimbine.) / C20 (control)]; format: functional
Procedure, shortened: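 Pithed rat arterial pressure assay with tertatolol (100 mg/kg) pretreatment, then yohimbine (1 mg/kg) 10 min later. Cumulative iv agonist doses given at 20 s intervals after a further 10 min, C20 (+20 mmHg dose) obtained. Ratio expressed as C20(yohimbine)/C20(control); 3–6 determinations.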

[11] = biological target: T4, Adrenergic receptor alpha (Rattus norvegicus); assay: Alpha adrenergic activity was evaluated as maximal pressure response caused by agonist, expressed in mmHg (the maximum obtained with phenylephrine is 150 mmHg).; format: functional
[12] = Ratio of C20 (pithed rat) to that of EC50 (saphenous vein); format: functional

Row | SMILES | Ki [1] | Ki [2] | Ki [3] | EC50 [4] | EC50 [5] | Emax [6] | Emax [7] | C20 [8] | Ratio [9] | Ratio [10] | Max [11] | Ratio [12]
1 | Fc1cccc2c1CC1(CC2)CN=CN1 (stereo not given) | 2500 nM | 152 nM | 12 nM | 57000 nM | 2300 nM | 75 | 99 | 4.6 µg/kg | 0.6 | 1 | 131 mmHg | 
2 | Clc1cc(Cl)c2c(c1)CC1(CC2)CN=CN1 (stereo not given) | 700 nM | 95 nM | 3 nM | 21000 nM | 2000 nM | 10 | 45 | 19 µg/kg | 9.5 | 3.1 | 91 mmHg | 
3 | COc1ccc2c(c1)CCC1(CNC=N1)C2 (stereo not given) |  | 1200 nM | 87 nM |  |  |  |  |  |  |  |  | 
4 | COc1ccc2c(c1)CC1(CC2)CNC=N1 (stereo not given) |  | 193 nM | 18 nM |  |  |  |  |  |  |  |  | 
5 | Cc1cc2c(cc1C)CC1(CC2)CN=CN1 (stereo not given) |  |  |  |  | 2700 nM | 0 | 64 | 37 µg/kg | 0.5 | 2.5 | 72 mmHg | 14
6 | COc1ccc2c(c1)CC1(CC2)CN=CN1 (stereo not given) | 16000 nM |  |  |  | 7100 nM | 0 | 49 | 1.5 µg/kg | 3.9 | 6.9 | 106 mmHg | 0.21
7 | COc1cccc2c1CC1(CC2)CNC=N1 (stereo not given) |  | 99 nM | 51 nM |  |  |  |  |  |  |  |  | 
8 | Cc1cc(C)c2c(c1)CC1(CC2)CN=CN1 (stereo not given) |  |  |  | 800 nM | 2900 nM | 5 | 66 | 20 µg/kg | 2.9 | 2.8 | 91 mmHg | 25
9 | Fc1ccc2c(c1)CC1(CC2)CN=CN1 (stereo not given) |  |  |  |  | 11000 nM | 8 | 67 | 7.8 µg/kg | 5 | 7.7 | 108 mmHg | 0.71
10 | Clc1ccc2c(c1)CC1(CC2)CN=CN1 (stereo not given) |  |  |  |  | 5500 nM | 0 | 72 | 6.3 µg/kg | 2.6 | 5.8 | 116 mmHg | 1.15
11 | COc1cccc2c1CCC1(CNC=N1)C2 (stereo not given) |  | 159 nM | 12 nM |  |  |  |  |  |  |  |  | 
12 | Clc1ccc2c(c1)CCC1(CN=CN1)C2 (stereo not given) |  |  |  |  | 6000 nM | 0 |  | 6.3 µg/kg | 2.8 |  | 120 mmHg | 1.05
13 | FC(F)(F)c1ccc(Cl)c(NC2=NCCN2)c1 | 65800 nM | 179 nM | 1560 nM | 4700 nM | 5100 nM | 22 | 81 | 10 µg/kg | 33 | 2.2 | 73 mmHg | 
14 | COc1cc(C)cc2c1CCC1(CN=CN1)C2 (stereo not given) | 600 nM |  |  | 800 nM | 3900 nM | 60 | 81 | 10 µg/kg | 1.6 | 1 | 136 mmHg | 
15 | NC1=NC2(CCc3cccc(Cl)c3C2)CO1 (stereo not given) | 800 nM | 20 nM | 1.6 nM | 360 nM | 14 nM | 68 | 117 | 0.2 µg/kg | 2 | 3 | 140 mmHg | 
16 | COc1cccc2c1CC1(CC2)CN=CN1 (stereo not given) | 16000 nM |  |  | 7200 nM | 500 nM | 97 | 100 | 0.64 µg/kg | 2 | 4.6 | 139 mmHg | 
17 | CC(C)c1ccc2c(c1)CC1(CC2)CN=CN1 (stereo not given) |  |  |  |  | 4300 nM | 0 | 53 | 245 µg/kg | 2.9 | 2.9 | 66 mmHg | 57
18 | COc1ccc2c(c1)CCC1(CN=CN1)C2 (stereo not given) | 29400 nM |  |  |  | 8800 nM | 3 | 60 | 42 µg/kg | 2.6 | 1.5 | 105 mmHg | 4.77
